In assay [1] the test system is H35R0.3. Nature of the assay: Inhibition of (6RS)-5-formyltetrahydrofolate (2 uM) transport in H35 hepatoma cell culture and % uptake was determined in presence of inhibitor methotrexate (50 uM). The format is functional, cell-based. Summed up:
(§1)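 H35 hepatoma cells were grown to confluence, washed twice with Hanks BSS and incubated at 37 °C. [3H]-(6RS)-5-formyltetrahydrofolate (2 μM, 3.8×10^5 dpm/nmol) was added with or without inhibitor, and uptake was sampled at 10 min, within its linear range. Uptake is expressed as percent of the no-inhibitor control, as the mean of duplicate samples.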

Assay [2] has as its target Dihydrofolate reductase (Lactobacillus casei, UniProt P00381). Kind of assay: Inhibition of dihydrofolate reductase in Lactobacillus casei. On the set-up: species or system Lacticaseibacillus casei.
The target of assay [3] is T1, Trifunctional purine biosynthetic protein adenosine-3 (Homo sapiens, UniProt P22102).
T1 sequence (P22102 whole entry): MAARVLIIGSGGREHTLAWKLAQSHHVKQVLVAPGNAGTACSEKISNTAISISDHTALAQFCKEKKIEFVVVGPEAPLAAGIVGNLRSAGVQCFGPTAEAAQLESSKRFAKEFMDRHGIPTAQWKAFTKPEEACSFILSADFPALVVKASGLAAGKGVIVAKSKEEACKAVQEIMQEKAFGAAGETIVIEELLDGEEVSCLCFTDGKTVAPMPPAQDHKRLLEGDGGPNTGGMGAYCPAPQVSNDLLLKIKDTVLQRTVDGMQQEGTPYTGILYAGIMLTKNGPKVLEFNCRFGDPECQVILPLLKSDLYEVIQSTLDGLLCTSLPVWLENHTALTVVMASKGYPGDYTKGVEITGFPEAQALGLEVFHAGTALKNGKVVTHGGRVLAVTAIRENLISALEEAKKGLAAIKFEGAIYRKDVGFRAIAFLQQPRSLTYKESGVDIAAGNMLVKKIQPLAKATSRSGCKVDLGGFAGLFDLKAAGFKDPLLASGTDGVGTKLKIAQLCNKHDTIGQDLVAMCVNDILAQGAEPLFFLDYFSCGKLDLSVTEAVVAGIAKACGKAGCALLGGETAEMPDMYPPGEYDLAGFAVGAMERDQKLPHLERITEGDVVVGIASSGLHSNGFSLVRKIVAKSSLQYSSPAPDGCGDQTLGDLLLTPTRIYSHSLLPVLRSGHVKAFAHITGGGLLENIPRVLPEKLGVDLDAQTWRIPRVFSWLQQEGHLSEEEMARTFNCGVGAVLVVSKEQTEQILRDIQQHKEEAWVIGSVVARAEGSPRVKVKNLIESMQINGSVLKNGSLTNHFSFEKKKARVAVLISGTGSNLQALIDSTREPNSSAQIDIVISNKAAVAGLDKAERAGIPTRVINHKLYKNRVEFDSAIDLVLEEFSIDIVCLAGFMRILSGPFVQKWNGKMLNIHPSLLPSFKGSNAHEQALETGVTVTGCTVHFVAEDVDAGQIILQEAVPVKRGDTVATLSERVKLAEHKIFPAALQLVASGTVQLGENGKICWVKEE
Kind of assay: Inhibition of GAR formyltransferase from extract of Manca human lymphoma cells. Format: cell-based.

The subject of assay [4] is H35R0.3. Kind of assay: Inhibition of (6RS)-5-formyltetrahydrofolate (2 uM) transport in H35 hepatoma cell cultured and % uptake was determined in presence of inhibitor (6RS)-5-formyltetrahydrofolate (50 uM). Format: functional, cell-based. The gist of the method: as §1
The test system of assay [5] is H35R0.3. Kind of assay: Inhibition of growth of H35R cells. The format is functional, cell-based, Homo sapiens. The settings on record: Rattus norvegicus.
The subject of assay [6] is H35R0.3. Nature of the assay: Inhibition of (6RS)-5-formyltetrahydrofolate (2 uM) transport in H35 hepatoma cell culture and % uptake was determined in presence of inhibitor folic acid (50 uM). The format is functional, cell-based. Summed up: as §1
Assay [7] has as its system H35R0.3. Nature of the assay: Inhibition of methotrexate (5 uM) transport in H35 hepatoma cell culture and % uptake was reported in presence of inhibitor methotrexate (50 uM). The format is functional, cell-based. The gist of the method: (§2)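 Confluent H35 hepatoma monolayers were washed twice with Hanks BSS and held at 37 °C. [3H]methotrexate (5 μM, 5.5×10^5 dpm/nmol) was added with or without inhibitor, and uptake was taken at 4 min, within its linear range. Results are percent of the uninhibited control uptake, averaged from duplicate samples.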

For another assay, the system named is Lacticaseibacillus casei. Kind of assay: Inhibition of growth of Lactobacillus casei. The format is functional, organism-based.
Assay [8] deals with H35R0.3. Kind of assay: Inhibition of methotrexate (5 uM) transport in H35 hepatoma cell culture and % uptake was reported in presence of inhibitor folic acid (50 uM). The format is functional, cell-based. The gist of the method: as §2
The nature of assay [9]: Inhibition of growth of H35N cells. The format is functional, cell-based.
Assay [10] in a line: Inhibition of growth of H35FF cells. The format is functional, cell-based. The gist of the method:
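The H35FF line was derived from H35 cells by growth in 25 μM (6RS)-5-formyltetrahydrofolate, held constant, with FdUR raised from 0.3 nM in 3-fold steps to 100 nM. This selection amplifies thymidylate synthase to about 70 times the H35N level.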

For assay [11], the target named is T2, Dihydrofolate reductase (Homo sapiens, UniProt P00374).
T2 sequence (P00374 whole entry): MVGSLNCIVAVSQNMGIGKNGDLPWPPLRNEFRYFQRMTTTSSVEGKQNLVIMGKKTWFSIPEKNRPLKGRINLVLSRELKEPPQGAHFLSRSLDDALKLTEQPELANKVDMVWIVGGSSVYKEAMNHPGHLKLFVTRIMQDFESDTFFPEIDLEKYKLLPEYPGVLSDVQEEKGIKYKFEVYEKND
Kind of assay: Inhibition of pure human dihydrofolate reductase (DHFR) from lymphoblastoid cells.

Assay [12] has as its system H35R0.3. Nature of the assay: Inhibition of methotrexate (5 uM) transport in H35 hepatoma cell culture and % uptake was reported in presence of inhibitor aminopterin (50 uM). Format: functional, cell-based. The gist of the method: as §2
Assay [13] relates to H35R0.3. Nature of the assay: Inhibition of (6RS)-5-formyltetrahydrofolate (2 uM) transport in H35 hepatoma cell culture. Format: functional, cell-based. The gist of the method: as §1
Assay [14] concerns H35R0.3. Kind of assay: Inhibition of methotrexate (5 uM) transport in H35 hepatoma cell culture and % uptake was reported in presence of inhibitor PDDF (50 uM). The format is functional, cell-based. The gist of the method:
as §2

A short description of assay [15]: Inhibition of growth of colon adenocarcinoma SW 480 cells. Format: functional, cell-based. The settings on record: Homo sapiens, SW480.
Assay [16] relates to H35R0.3. Nature of the assay: Inhibition of (6RS)-5-formyltetrahydrofolate (2 uM) transport in H35 hepatoma cell culture and % uptake was determined in presence of inhibitor PDDF (50 uM). The format is functional, cell-based. Summed up:
as §1

In assay [17] the target is T3, Thymidylate synthase (Homo sapiens, UniProt P04818). Kind of assay: Inhibition of purified human thymidylate synthase from a SV40-transformed human fibroblast cell line cloned in Escherichia coli.
T3 sequence (P04818 whole entry): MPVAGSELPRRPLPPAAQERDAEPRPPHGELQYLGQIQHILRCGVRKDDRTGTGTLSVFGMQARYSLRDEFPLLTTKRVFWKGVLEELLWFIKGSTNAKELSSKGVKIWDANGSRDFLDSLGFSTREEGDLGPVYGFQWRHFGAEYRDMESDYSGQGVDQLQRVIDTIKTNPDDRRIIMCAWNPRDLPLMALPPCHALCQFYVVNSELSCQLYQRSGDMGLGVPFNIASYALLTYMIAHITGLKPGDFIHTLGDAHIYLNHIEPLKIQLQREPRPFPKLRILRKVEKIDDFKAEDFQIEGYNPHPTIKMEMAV
The target of assay [18] is T4, Thymidylate synthase (Lactobacillus casei, UniProt P00469).
T4 sequence (P00469 whole entry): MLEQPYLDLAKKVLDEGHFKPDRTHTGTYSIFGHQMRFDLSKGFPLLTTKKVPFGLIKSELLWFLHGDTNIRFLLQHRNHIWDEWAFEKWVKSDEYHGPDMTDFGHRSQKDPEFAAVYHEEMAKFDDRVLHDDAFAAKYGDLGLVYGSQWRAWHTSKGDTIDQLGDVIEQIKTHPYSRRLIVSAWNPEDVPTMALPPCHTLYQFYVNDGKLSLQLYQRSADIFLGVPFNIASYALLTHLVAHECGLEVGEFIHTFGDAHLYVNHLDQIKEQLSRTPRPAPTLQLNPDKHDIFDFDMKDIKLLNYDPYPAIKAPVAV
Nature of the assay: Inhibition of thymidylate synthase in Lactobacillus casei. On the set-up: species or system Lacticaseibacillus casei.

The test system of assay [19] is H35R0.3. Nature of the assay: Inhibition of methotrexate (5 uM) transport in H35 hepatoma cell culture and % uptake was reported in presence of inhibitor (6RS)-5-formyltetrahydrofolate (50 uM). The format is functional, cell-based. Summed up:
as §2

The test system of the next assay is Lymphoma cell line. Nature of the assay: Inhibition of growth of tumor cells, manca human lymphoma cells. The format is functional, cell-based.
The subject of assay [20] is H35R0.3. Kind of assay: Inhibition of (6RS)-5-formyltetrahydrofolate (2 uM) transport in H35 hepatoma cell culture and % uptake was determined in presence of inhibitor DMPDDF (50 uM). The format is functional, cell-based. Summed up:
as §1

The test system of assay [21] is H35R0.3. Nature of the assay: Inhibition of methotrexate (5 uM) transport in H35 hepatoma cell culture and % uptake was reported in presence of inhibitor DMPDDF (50 uM). Format: functional, cell-based. Summed up:
as §2

For assay [22], the target named is Bifunctional purine biosynthesis protein ATIC (Homo sapiens, UniProt P31939). Kind of assay: Inhibition of AICAR formyltransferase from extract of Manca human lymphoma cells. The format is cell-based.
Sequence of Bifunctional purine biosynthesis protein ATIC (P31939 whole entry): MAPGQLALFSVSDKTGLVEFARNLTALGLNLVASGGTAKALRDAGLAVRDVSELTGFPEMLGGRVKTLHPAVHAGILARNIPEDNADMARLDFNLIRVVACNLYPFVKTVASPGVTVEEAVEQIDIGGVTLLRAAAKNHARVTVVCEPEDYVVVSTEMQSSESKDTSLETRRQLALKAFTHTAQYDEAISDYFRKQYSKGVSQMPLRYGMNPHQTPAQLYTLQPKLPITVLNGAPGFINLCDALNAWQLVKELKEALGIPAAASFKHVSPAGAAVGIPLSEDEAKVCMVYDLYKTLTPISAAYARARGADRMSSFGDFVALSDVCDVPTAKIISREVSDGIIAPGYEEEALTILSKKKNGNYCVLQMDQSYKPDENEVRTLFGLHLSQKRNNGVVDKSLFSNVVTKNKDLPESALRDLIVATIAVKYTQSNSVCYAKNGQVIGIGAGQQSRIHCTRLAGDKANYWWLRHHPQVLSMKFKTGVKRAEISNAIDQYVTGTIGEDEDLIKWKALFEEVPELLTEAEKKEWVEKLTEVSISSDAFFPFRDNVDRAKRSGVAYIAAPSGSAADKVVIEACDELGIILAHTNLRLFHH
Assay [23] concerns the target T3, Thymidylate synthase. Kind of assay: Inhibition of pure human thymidylate synthase from extract of Manca human lymphoma cells. The format is cell-based.
Assay [24] has as its system H35R0.3. Nature of the assay: Inhibition of methotrexate (5 uM) transport in H35 hepatoma cell culture. Format: functional, cell-based. The gist of the method: as §2
Assay [25] deals with H35R0.3. Kind of assay: Inhibition of (6RS)-5-formyltetrahydrofolate (2 uM) transport in H35 hepatoma cell culture and % uptake was determined in presence of inhibitor aminopterin (50 uM). The format is functional, cell-based. The gist of the method: as §1
In the next assay the test system is Enterococcus faecium. Kind of assay: Inhibition of growth of Staphylococcus faecium. Format: functional, organism-based.

Sequence of Dihydrofolate reductase (Lactobacillus casei, UniProt P00381) (P00381 whole entry): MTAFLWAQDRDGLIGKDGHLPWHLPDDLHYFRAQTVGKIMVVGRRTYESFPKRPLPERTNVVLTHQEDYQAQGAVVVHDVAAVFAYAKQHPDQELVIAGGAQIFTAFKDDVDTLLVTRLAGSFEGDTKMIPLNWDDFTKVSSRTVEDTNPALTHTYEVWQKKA

Consider `C#CCN(Cc1ccc2nc(C)nc(O)c2c1)c1ccc(C(=O)NC(CCC(=O)O)C(=O)O)cc1` (centres undefined), for which the Uptake in the assay with H35R0.3 [1] turned out to be 22%; in the assay on H35R0.3 [4], 22%; with H35R0.3 [6] it was 83%; in the assay with H35R0.3 [7], 25%; in the assay with H35R0.3 [8], 85%; in the assay on H35R0.3 [12], 25%. For the same compound, the Uptake in the assay on H35R0.3 [13] turned out to be 100%; in the assay on H35R0.3 [14] it was 100%; in the assay with H35R0.3 [16] it was 90%; in the assay with H35R0.3 [19], 25%; with H35R0.3 [20], 8.5%; with H35R0.3 [21] it was 25%. Also, the Uptake in the assay on H35R0.3 [24] was determined as 100%; in the assay with H35R0.3 [25], 11%. Further, the IC50 against Dihydrofolate reductase [2] was 35 µM; in assay [3] it was greater than 17 µM; with H35R0.3 [5], 2240 nM; in the assay with Lacticaseibacillus casei, 22 nM; in assay [9], 55 nM; in assay [10] it was 7.28 µM. Also, the IC50 against Dihydrofolate reductase [11] is greater than 30 µM; in assay [15] it was 0.05 µM; against Thymidylate synthase [17], 0.0098 µM; at Thymidylate synthase [18], 100 nM; in the assay with Lymphoma cell line it was 13 nM; in [22], greater than 60 µM. In addition, the results for the 50% inhibitory concentration (IC50) against Thymidylate synthase [23] and in the assay on Enterococcus faecium were 60 nM and 6 nM, respectively.
For `CN(Cc1cnc2nc(N)nc(N)c2n1)c1ccc(C(=O)N[C@@H](CCC(=O)O)C(=O)O)cc1` [METHOTREXATE], the values for the IC50 (in the assay with H35R0.3 [5]; in [9]; in assay [10]) were 906 nM, 10 nM and 0.01 µM, respectively.
In turn, `C#CCN(Cc1ccc2nc(C(F)(F)F)nc(O)c2c1)c1ccc(C(=O)NC(CCC(=O)O)C(=O)O)cc1` (centres undefined) showed a half-inhibitory concentration (IC50) in assay [15] greater than 100 µM.
As to `C#CCN(Cc1ccc2[nH]c(N)nc(=O)c2c1)c1ccc(C(=O)NC(CCC(=O)O)C(=O)O)cc1` (centres undefined), the IC50 in the assay on H35R0.3 [5] amounted to 2000 nM; with Lacticaseibacillus casei, 0.4 nM; in [9], 3600 nM; in the assay with Lymphoma cell line it was 560 nM; in the assay on Enterococcus faecium, 0.13 nM.
`C#CCN(Cc1ccc2nc(C)n(C)c(=O)c2c1)c1ccc(C(=O)NC(CCC(=O)O)C(=O)O)cc1` (centres undefined): the concentration for half-maximal inhibition (IC50) in [15] was greater than 100 µM; on Thymidylate synthase [17] it was 11.3 µM.
